Reference: ChEMBL document CHEMBL1140733, “Comprehensive study of sansalvamide A derivatives and their structure-activity relationships against drug-resistant colon cancer cell lines” (J Med Chem, 2008)
Peptide text beside a SMILES is read from it.

Experiments:
HCT-15 [1] = assay: Cytotoxicity against multidrug-resistant human HCT15 cells by thymidine incorporation assay; type: functional, cell-based
In short: (§1)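 Cells (3000/well) were plated in IMDM (HCT-116), RPMI 1640 (HCT-15) or MEM (WS-1), each with L-glutamine, 10% FBS and 0.1% penicillin-streptomycin. Compounds in DMSO (1% in all wells) were added after about 6 h and left for 72 h, with 3H-thymidine pulsed for the last 16 h. Uptake was scintillation-counted against DMSO controls. IC50 came from four-concentration curves, three experiments in quadruplicate.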

HCT-15 [2] = assay: Cytotoxicity against multidrug-resistant human HCT15 cells at 1 uM by thymidine incorporation assay; type: functional
In short: (§2)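 HCT-116 cells were grown in IMDM and HCT-15 in RPMI 1640, each with L-glutamine, 10% FBS and penicillin-streptomycin, at 3000 cells/well. Compound was applied at 1 µM in 1% DMSO for 72 h total, with 3H-thymidine added for the final 16 h. Percent growth inhibition versus DMSO controls was scintillation-counted, averaging three wells in each of three assays.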

HCT-116 [3] = assay: Cytotoxicity against multidrug-resistant human HCT116 cells by thymidine incorporation assay; type: functional, cell-based; in short: as §1
[4] = Cytotoxicity against human WS1 cells by thymidine incorporation assay; type: cell-based; in short: as §1
HCT-116 [5] = assay: Cytotoxicity against multidrug-resistant human HCT116 cells at 1 uM by thymidine incorporation assay; type: functional; in short: as §2
HCT-116 [6] = assay: Selectivity for multidrug-resistant human HCT116 cells over human WS1 cells; type: functional
HCT-15 [7] = assay: Selectivity for multidrug-resistant human HCT15 cells over human WS1 cells; type: functional

| Structure (SMILES) | IC50 (HCT-15 [1]) | inhibition at 1 µM (HCT-15 [2]) | IC50 (HCT-116 [3]) | IC50 [4] | inhibition at 1 µM (HCT-116 [5]) | Ratio IC50 (HCT-116 [6]) | Ratio IC50 (HCT-15 [7]) |
| --- | --- | --- | --- | --- | --- | --- | --- |
| CC(C)C[C@@H]1NC(=O)[C@H](C(C)C)NC(=O)[C@H](CC(C)C)N(C)C(=O)[C@@H](CC(C)C)NC(=O)[C@@H](Cc2ccccc2)NC1=O (HELM PEPTIDE1{[dL].[meL].V.L.[dF]}$PEPTIDE1,PEPTIDE1,1:R1-5:R2$$$V2.0) | 2.2 µM | 42% | 0.7 µM | 136 µM | 64% |  |  |
| CC(C)C[C@@H]1NC(=O)[C@H](Cc2ccccc2)NC(=O)[C@@H](Cc2ccccc2)N(C)C(=O)[C@H](C(C)C)NC(=O)[C@H](CC(C)C)NC1=O | 0.7 µM | 57% | 0.8 µM | 200 µM | 59% | >250 | >250 |
| CC(C)C[C@@H]1NC(=O)[C@H](Cc2ccccc2)NC(=O)[C@H](CC(C)C)NC(=O)[C@@H](C(C)C)N(C)C(=O)[C@H](CC2CCCCC2)NC1=O (HELM PEPTIDE1{[Cha].[CC(C)[C@H](C(=O)[*:2])N(C)[*:1]].L.F.L}$PEPTIDE1,PEPTIDE1,1:R1-5:R2$$$V2.0) | 0.8 µM | 60% | 2.1 µM | 4 µM | 48% |  |  |
| CC(C)C[C@@H]1NC(=O)[C@H](Cc2ccccc2)NC(=O)[C@H](CC(C)C)NC(=O)[C@H](C(C)C)NC(=O)[C@H](CC(C)C)NC1=O (HELM PEPTIDE1{F.L.L.V.L}$PEPTIDE1,PEPTIDE1,1:R1-5:R2$$$V2.0) | 46 µM | 10% | 25 µM | 200 µM | 28% |  |  |
| CC(C)C[C@@H]1NC(=O)[C@H](Cc2ccccc2)NC(=O)[C@H](CC(C)C)NC(=O)[C@@H](C(C)C)NC(=O)[C@H](CC(C)C)NC1=O (HELM PEPTIDE1{F.L.L.[dV].L}$PEPTIDE1,PEPTIDE1,1:R1-5:R2$$$V2.0) | 0.8 µM | 48% | 1.3 µM | 20 µM | 48% |  |  |
| Nc1ccn([C@@H]2O[C@H](CO)[C@@H](O)C2(F)F)c(=O)n1 [GEMCITABINE] | 11.8 µM |  | 14.3 µM | 200 µM |  |  |  |
| CC(C)C[C@@H]1NC(=O)[C@H](C(C)C)NC(=O)[C@H](CC(C)C)NC(=O)[C@H](CC(C)C)N(C)C(=O)[C@H](Cc2ccccc2)NC1=O (HELM PEPTIDE1{F.[meL].L.V.L}$PEPTIDE1,PEPTIDE1,1:R1-5:R2$$$V2.0) | 4.5 µM | 35% | 0.8 µM | 200 µM | 59% |  |  |
| CC(C)C[C@@H]1NC(=O)[C@H](C(C)C)NC(=O)[C@H](CC(C)C)NC(=O)[C@@H](CC(C)C)N(C)C(=O)[C@H](Cc2ccccc2)NC1=O (HELM PEPTIDE1{[CC(C)C[C@H](C(=O)[*:2])N(C)[*:1]].L.V.L.F}$PEPTIDE1,PEPTIDE1,1:R1-5:R2$$$V2.0) | 1.2 µM | 48% | 2 µM | 200 µM | 42% |  |  |
| CC(C)C[C@@H]1NC(=O)[C@H](CC(C)C)NC(=O)[C@@H](Cc2ccc(O)cc2)NC(=O)[C@H](CC(C)C)NC(=O)[C@H](C(C)C)NC1=O (HELM PEPTIDE1{L.L.V.L.[dY]}$PEPTIDE1,PEPTIDE1,1:R1-5:R2$$$V2.0) | 1 µM | 47% | 1.5 µM | 200 µM | 45% |  |  |
